Measured values from ChEMBL document CHEMBL1142787, “Bicyclic nucleoside inhibitors of Varicella-Zoster virus: the effect of branching in the p-alkylphenyl side chain” (Bioorg Med Chem Lett, 2005).

Experiments:
[1] = Minimal cytotoxic concentration required to alter microscopically detectable cell morphology; type: functional
Method in brief: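 Cell morphology scored by microscopy; compounds dissolved in neat DMSO, then diluted in biological media to stock solutions of ca. 50–200 μM with 1% DMSO; MCC recorded as the minimal concentration that alters microscopically detectable morphology.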

[2] = Effective concentration required to reduce thymidine kinase-Varicella Zoster virus YS/R plaque formation by using DMSO as solvent; type: functional, Human alphaherpesvirus 3
[3] = system: HEL (human embryonic lung fibroblasts); assay: Cytotoxic concentration required to inhibit Hel cell growth by using DMSO as solvent
[4] = Effective concentration required to reduce Varicella Zoster virus OKA plaque formation by using DMSO as solvent; type: functional, Human alphaherpesvirus 3

- EC50 [2]: 53 µM
- EC50 [4]: 1.5 µM
SMILES: Nc1nc2c(ncn2COCCO)c(=O)[nH]1 [ACYCLOVIR]
- MCC [1]: > 200 µM
- CC50 [3]: > 400 µM
